High-throughput results (PubChem)
A selection: hits, their analogues and other compounds. The true share with any hit is near 2.2%.
SIRT5 inh – SIRT5 desuccinylase inhibitors, primary screen, biochemical, fluorescence imaging, single point, set 5. NAD-dependent protein deacylase sirtuin-5, mitochondrial (Homo sapiens), Q9NXA8. 330,000 tested, 1.1% active. Purified SirT5, succinyl-peptide AMC, trypsin-coupled fluorescence. inhibition, % at 15 µM. AID 652115, 2013; in the data active means inhibition above about 15%
Target sequence (Q9NXA8 whole entry, looked up): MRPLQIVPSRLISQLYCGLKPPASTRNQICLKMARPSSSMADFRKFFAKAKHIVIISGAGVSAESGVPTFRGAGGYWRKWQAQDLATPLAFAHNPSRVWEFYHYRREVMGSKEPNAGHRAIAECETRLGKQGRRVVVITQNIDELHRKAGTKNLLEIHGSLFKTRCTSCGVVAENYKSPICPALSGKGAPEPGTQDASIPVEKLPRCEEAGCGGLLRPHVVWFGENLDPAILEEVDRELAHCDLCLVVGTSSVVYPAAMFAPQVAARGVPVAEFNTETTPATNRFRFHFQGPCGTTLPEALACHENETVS
ERAP1 inh – human ERAP1 aminopeptidase inhibitors, primary screen, biochemical, single point, plate reader; Endoplasmic reticulum aminopeptidase 1 (Homo sapiens), Q9NZ08; recombinant ERAP1, Leu-AMC fluorescence, 60 min; inhibition, % at 10.7 µM; 340,000 tested, 0.15% active;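 active means mean replicate inhibition of at least 30%, or all replicates individually reaching that 30% level; inactive means mean below 30% and not every replicate reaching it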;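 further: 0% = neutral control wells and 100% = L-leucinethiol positive control wells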
FN deposit inh – inhibitors of fibronectin matrix deposition, primary screen, AH1F cells, Alexa488-fibronectin fluorescence, plate reader. AID 743247, 2014. 350,000 tested, 0.086% active. AH1F fibroblasts, overnight. inhibition, % at 12.6 µM;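 active means mean inhibition across replicates of 30% or more, regardless of how many single replicates reach that level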;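 further: positive control wells lacked labelled fibronectin entirely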
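Assay system: AH1F fibroblast monolayer, labelled fibronectin deposition. Amount: 10000 cells per well. Also added: labelled fibronectin 24 nM. Compound: single-point pinned compound. Incubation: cell attachment 1 h, compound and FN exposure overnight. Detection: fluorescence after three HBSS washes, excitation 485 nm, emission 525 nm. Read-out: inhibition of fibronectin deposition signal.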
PGC1a acetyl inh – inhibitors of PGC1a acetylation signal, primary screen, cell-based, U2OS, AlphaScreen, inhibitor mode | 350,000 tested, 0.17% active | AID 651687, 2012 | inhibition, % at 15.6 µM | AlphaScreen anti-acetyl-lysine; with virally co-expressed GCN5 acetyltransferase;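 active means every replicate shows inhibition of at least 40%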;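 further: 0% = neutral control wells and 100% = positive control wells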
FGF22 binding-1 – binders of human FGF22 protein, primary screen, FGF22 synaptogenesis inhibitor project, biophysical, thermal shift, single point. Fibroblast growth factor 22 (Homo sapiens), Q9HCT0. recombinant FGF22 thermal shift, SYPRO orange fluorescence; percent of sucrose octasulfate shift, DMSO zero. activity (Tm shift, normalised), % at 9.99 µM. 340,000 tested, 1.5% active;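 active means mean Tm shift, scaled 0 neutral to 100 positive control, at about 1.3% or above, every replicate too, limit read from the data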
Target sequence (Q9HCT0 whole entry, looked up): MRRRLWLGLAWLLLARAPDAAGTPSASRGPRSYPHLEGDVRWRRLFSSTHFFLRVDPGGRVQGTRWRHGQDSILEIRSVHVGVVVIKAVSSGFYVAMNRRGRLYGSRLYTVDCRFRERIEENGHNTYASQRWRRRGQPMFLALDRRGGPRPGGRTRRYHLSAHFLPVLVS
FGF22 binding-2 – binders of human FGF22 protein, dose response, FGF22 synaptogenesis inhibitor project, biophysical, thermal shift, cherry-pick retest. shares compounds with FGF22 binding-1. 1,000 tested, 2% active. recombinant FGF22 thermal shift, SYPRO orange fluorescence. thermal shift activity, °C (ΔTm) at 38 µM. AID 720646, 2013;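 active means fitted rise in melting shift crosses a set limit at or below the top valid dose tested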
TSA no protein – compound-only thermal shift signal without protein, dose response, artefact control for FGF22 binder project, biochemical, cherry-picked samples, RT-PCR instrument | shares compounds with FGF22 binding-1 | compound-only SYPRO orange thermal shift counter-screen, no protein | AC50, µM (titrated, usually from 38 µM) | 1,000 tested, 2% active | AID 743019, 2013;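 active means rising signal whose fitted curve reaches the 0.54 level within the top valid dose, showing a melting point, actives reach about 13 µM in these data; inactive means the rest, including activity in the opposite direction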; further: value is where the raw curve crosses a fixed level and not half-maximal
Starred values were filed as active, the others as inactive; i = inactive; . = not tested or not shown; [ ] = another dose, or the depositor's remark.

SMILES	SIRT5 inh	ERAP1 inh	FN deposit inh	PGC1a acetyl inh	FGF22 binding-1	FGF22 binding-2	TSA no protein
C/C(=N\Nc1cccc([N+](=O)[O-])c1)c1cc2ccccc2o1	-5	3	4	.	42	.	.
COc1ccc(-c2ccc([C@H]3[C@@H](CO)N4CCCCN(C(=O)c5ccc6c(c5)OCO6)C[C@H]34)cc2)cc1	0	-1	3	4	1.3*	0.02	i
CC(C)C#Cc1cnc2c(c1)C(=O)N([C@H](C)CO)C[C@H](C)[C@H](CN(C)C(=O)c1cnccn1)O2	-6	-4	-4	-7	1.5*	-0.007[42 µM]	i
O=C(C1CC1)N1[C@H](CO)[C@H]2c3ccccc3N(S(=O)(=O)c3ccccc3)C[C@H]21	0	0	-5	4	2.0*	0.009	i
OC(c1cc(-c2ccc(C(F)(F)F)cc2)nc(C(F)(F)F)c1)C1CCCCN1 (stereo not given)	-3	0	7	-38	0	.	.
COc1ccc(/C=C2\SC(=S)NC2=O)cc1OS(=O)(=O)c1ccc(NC(C)=O)cc1	0	12	0	-1	0	.	.
COC(=O)c1ccccc1OC(=O)c1cccnc1	-4	2	.	0	0	.	.
C=CCON/C(CCC)=C1\C(=O)C(C(=O)OC)C(C)(C)CC1=NC (stereo not given)	-1	-6	0	11	44*	.	.
C[C@H](CO)N1C[C@H](C)[C@H](CN(C)Cc2ccc(C(=O)Nc3ccccc3N)cc2)Oc2ccc(NS(C)(=O)=O)cc2CC1=O	4	-2	.	-8	0	.	.
Cc1ccc(N(C(=O)c2csnn2)C(C(=O)NC2CCCC2)c2ccccn2)c(C)c1 (stereo not given)	-1	-1	7	.	1.6*	0.21	i
Cc1ccc(NC(=O)C2CCCN2C(=O)Oc2ccccc2)c(C)c1 (stereo not given)	-1	3	-5	6	2.2*	-0.007	i
CO[C@H]1CN(C)C(=O)c2cc(NS(C)(=O)=O)ccc2OC[C@@H](C)N(CC2CCOCC2)C[C@@H]1C	-3	4	-1	12	.	.	.
CC1=C(/C=C/C(C)=N\NC(=O)c2ccncc2)C(C)(C)CCC1	4	-7	5	.	0	.	.
CN1C(=O)c2cc(NS(C)(=O)=O)ccc2OC[C@@H]2O[C@@H](CC(=O)N3CCOCC3)CC[C@@H]21	-1	2	7	.	0	.	.
O=C(C(=O)N1CCN(C/C=C/c2ccccc2)CC1)c1ccccc1	1	.	2	.	15*	0.073	i
O=C(CC1SC(=O)NC1=O)Nc1ccc(Cl)cc1 (stereo not given)	-2	0	7	.	6.2*	.	i
C[C@H](CO)N1C[C@H](C)[C@H](CN(C)Cc2ccncc2)Oc2c(NC(=O)NC3CCCCC3)cccc2C1=O	2	-2	.	12	-1	.	.
CC1CCCCN1C(=O)COC(=O)Cc1c[nH]c2ccccc12 (stereo not given)	.	3	-18	-3	43*	.	.
CCCCn1cnc2c(SCc3cccc(F)c3)nc(N)nc21	-1	1	-1	-13	23*	0.048	i
Cc1ccccc1-c1ccc2c(c1)O[C@@H](CN(C)C(=O)C1CC1)[C@H](C)CN([C@@H](C)CO)S2(=O)=O	-1	2	0	6	0	.	.
CC(=O)NC(Cc1c[nH]c2ccccc12)C(=O)NCCc1ccccn1 (stereo not given)	0	-1	-2	4	1.6*	0.2	i
